Active and inactive are the calls of the source. The calls are words filed in the database; no cut-off is given here.
Key:
Erythrocyte [1] = experiment: Induction of membrane modification in erythrocytes assessed as formation of discocyte shape change at 25 ug/mL after 48 hrs by phase contrast light microscopy; type: functional, cell-based
Method in brief: (§1)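 Nonparasitized erythrocytes incubated with compound under the antiplasmodial culture conditions, without radiotracer. Controls held 0% or 0.5% DMSO and no compound. At 48 h, samples spread on slides, air-dried, methanol-fixed and Giemsa-stained for phase-contrast light microscopy. Dominant cell shapes scored by Bessis nomenclature; degree of lysis also graded.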

Erythrocyte [2] = experiment: Induction of membrane modification in erythrocytes assessed as formation of discocyte shape change at 12.5 ug/mL after 48 hrs by phase contrast light microscopy; type: functional, cell-based; method in brief: as §1
Plasmodium falciparum = experiment: Antiplasmodial activity against Plasmodium falciparum 3D7 by [3H]phenylalanine uptake; type: functional, organism-based; conditions: 3D7, 48 h
Method in brief: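 Asynchronous cultures of chloroquine-sensitive P. falciparum 3D7 in erythrocytes, initial parasitemia 1.5%. Compounds added from DMSO solutions, final DMSO up to 0.5% in growth medium. Growth indexed by [3H]phenylalanine incorporation. Inhibition curves from eight concentrations, each in triplicate, give IC50 (50% growth inhibition). Chloroquine diphosphate as positive reference.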

Erythrocyte [3] = experiment: Induction of membrane modification in erythrocytes assessed as formation of stomatocyte type 2 shape change at 100 ug/mL after 48 hrs by phase contrast light microscopy; type: functional, cell-based; method in brief: as §1
Erythrocyte [4] = experiment: Induction of membrane modification in erythrocytes assessed as formation of stomatocyte type 1 and discocyte shape change at 50 ug/mL after 48 hrs by phase contrast light microscopy; type: functional, cell-based; method in brief: as §1
Erythrocyte [5] = experiment: Induction of membrane modification in erythrocytes assessed as formation of echinocyte type 1 and discocyte shape change at 100 ug/mL after 48 hrs by phase contrast light microscopy; type: functional, cell-based; method in brief: as §1
Erythrocyte [6] = experiment: Induction of membrane modification in erythrocytes assessed as formation of discocyte shape change at 50 ug/mL after 48 hrs by phase contrast light microscopy; type: functional, cell-based; method in brief: as §1
Erythrocyte [7] = experiment: Induction of membrane modification in erythrocytes assessed as formation of echinocyte type 1 shape change at 100 ug/mL after 48 hrs by phase contrast light microscopy; type: functional, cell-based; method in brief: as §1
Erythrocyte [8] = experiment: Induction of membrane modification in erythrocytes assessed as formation of echinocyte type 1 shape change at 12.5 ug/mL after 48 hrs by phase contrast light microscopy; type: functional, cell-based; method in brief: as §1
Erythrocyte [9] = experiment: Induction of membrane modification in erythrocytes assessed as formation of echinocyte type 3 shape change at 100 ug/mL after 48 hrs by phase contrast light microscopy; type: functional, cell-based; method in brief: as §1
Erythrocyte [10] = experiment: Induction of membrane modification in erythrocytes assessed as formation of echinocyte type 3 shape change at 50 ug/mL after 48 hrs by phase contrast light microscopy; type: functional, cell-based; method in brief: as §1
Erythrocyte [11] = experiment: Induction of membrane modification in erythrocytes assessed as formation of echinocyte type 2 shape change at 25 ug/mL after 48 hrs by phase contrast light microscopy; type: functional, cell-based; method in brief: as §1
Erythrocyte [12] = experiment: Induction of membrane modification in erythrocytes assessed as formation of spherostomatocyte type 1 shape change at 50 ug/mL after 48 hrs by phase contrast light microscopy; type: functional, cell-based; method in brief: as §1
Erythrocyte [13] = experiment: Induction of membrane modification in erythrocytes assessed as formation of stomatocyte type 2 and 1 shape change at 25 ug/mL after 48 hrs by phase contrast light microscopy; type: functional, cell-based; method in brief: as §1
Erythrocyte [14] = experiment: Induction of membrane modification in erythrocytes assessed as formation of spherostomatocyte type 2 shape change at 100 ug/mL after 48 hrs by phase contrast light microscopy; type: functional, cell-based; method in brief: as §1
Erythrocyte [15] = experiment: Induction of membrane modification in erythrocytes assessed as formation of spheroechinocyte type 1 and echinocyte type 3 shape change at 100 ug/mL after 48 hrs by phase contrast light microscopy; type: functional, cell-based; conditions: 50 ug/mL, in the assay text read “50 ug/mL” for “100 ug/mL”; method in brief: as §1
Erythrocyte [16] = experiment: Induction of membrane modification in erythrocytes assessed as formation of echinocyte type 3 shape change at 25 ug/mL after 48 hrs by phase contrast light microscopy; type: functional, cell-based; method in brief: as §1
Erythrocyte [17] = experiment: Induction of membrane modification in erythrocytes assessed as formation of spheroechinocyte type 2 shape change at 100 ug/mL after 48 hrs by phase contrast light microscopy; type: functional, cell-based; method in brief: as §1
Erythrocyte [18] = experiment: Induction of membrane modification in erythrocytes assessed as formation of spherostomatocyte type 1 shape change at 100 ug/mL after 48 hrs by phase contrast light microscopy; type: functional, cell-based; method in brief: as §1
Erythrocyte [19] = experiment: Induction of membrane modification in erythrocytes assessed as formation of stomatocyte type 3 and 2 shape change at 50 ug/mL after 48 hrs by phase contrast light microscopy; type: functional, cell-based; method in brief: as §1
Erythrocyte [20] = experiment: Induction of membrane modification in erythrocytes assessed as formation of stomatocyte type 2 and discocyte shape change at 25 ug/mL after 48 hrs by phase contrast light microscopy; type: functional, cell-based; method in brief: as §1
Erythrocyte [21] = experiment: Induction of membrane modification in erythrocytes assessed as formation of echinocyte type 1 and discocyte shape change at 50 ug/mL after 48 hrs by phase contrast light microscopy; type: functional, cell-based; method in brief: as §1

| Structure (SMILES) | IC50 (Plasmodium falciparum) | Activity (Erythrocyte [1]) | Activity (Erythrocyte [2]) | Activity (Erythrocyte [3]) | Activity (Erythrocyte [6]) | further results |
| --- | --- | --- | --- | --- | --- | --- |
| C=C1CC[C@@H]2[C@](C)(CCC[C@]2(C)C(=O)O)[C@H]1CCc1ccoc1 [LAMBERTIAINC ACID] | 130 µM | Active | Active | Active |  | Activity (Erythrocyte [4]): Active |
| C=C1CC[C@@H]2[C@](C)(CCC[C@]2(C)C(=O)O)[C@H]1CCC1=CC(O)OC1=O (stereo not given in full) | 145 µM | Active | Active |  | Active | Activity (Erythrocyte [5]): Active |
| C=C1CC[C@@H]2[C@](C)(CCC[C@]2(C)C(=O)O)[C@H]1CC/C(C)=C/CO [ISOCUPRESSIC ACID] | 104 µM | Active | Active | Active | Active |  |
| C=C[C@]1(C)C=C2CC[C@H]3[C@](C)(CO)[C@@H](O)CC[C@]3(C)[C@H]2CC1 [SANDARACOPIMARADIENEDIOL] | 93.3 µM |  |  |  |  | Activity (Erythrocyte [8]): Active; Activity (Erythrocyte [15]): Active; Activity (Erythrocyte [16]): Active; Activity (Erythrocyte [17]): Active |
| C=C1CC[C@@H]2[C@](C)(CCC[C@]2(C)C(=O)O)[C@H]1CCC1=CCOC1=O [PINUSOLIDIC ACID] | 164 µM | Active | Active | Active |  | Activity (Erythrocyte [21]): Active |

The next compounds have a lower IC50 (Plasmodium falciparum) than those just listed; values first:

| IC50 (Plasmodium falciparum) | Structure (SMILES) | Activity (Erythrocyte [1]) | Activity (Erythrocyte [2]) | Activity (Erythrocyte [3]) | Activity (Erythrocyte [6]) | further results |
| --- | --- | --- | --- | --- | --- | --- |
| 84.1 µM | C=C1CC[C@@H]2[C@](C)(CCC[C@]2(C)C(=O)O)[C@H]1CCC1=CC(=O)OC1O (stereo not given in full) | Active | Active |  |  | Activity (Erythrocyte [21]): Active; Activity (Erythrocyte [5]): Active |
| 80.9 µM | C=C[C@@]1(C)CC[C@H]2[C@@](O)(CC[C@H]3C(C)(C)[C@@H](O)CC[C@@]32C)C1 | Active | Active |  | Active | Activity (Erythrocyte [7]): Active |
| 76.3 µM | CC1(C)CCC[C@@]2(C)[C@H]1CC[C@@]1(CO1)[C@@H]2C/C=C(/C=O)CC=O [AFRAMODIAL] |  | Active |  |  | Activity (Erythrocyte [12]): Active; Activity (Erythrocyte [13]): Active; Activity (Erythrocyte [14]): Active |
| 53.4 µM | C=C1CC[C@@H]2[C@](C)(CCC[C@]2(C)C(=O)OC)[C@H]1CCC1=CCOC1=O [PINUSOLIDE] |  | Active |  |  | Activity (Erythrocyte [18]): Active; Activity (Erythrocyte [19]): Active; Activity (Erythrocyte [20]): Active |
| 24.6 µM | C=C[C@@]1(C)CCC2=C(CC[C@H]3C(C)(C)[C@@H](O)CC[C@]23C)C1 |  |  |  |  | Activity (Erythrocyte [8]): Active; Activity (Erythrocyte [9]): Active; Activity (Erythrocyte [10]): Active; Activity (Erythrocyte [11]): Active |

— ChEMBL document CHEMBL1151174, “Labdanes and isopimaranes from Platycladus orientalis and their effects on erythrocyte membrane and on Plasmodium falciparum growth in the erythrocyte host cells” (J Nat Prod, 2004)
